The results in this text go back to PMC9789792 (Inorganic chemistry, 2022).

The test system of assay [1] is SadX. The format is biochemical. To be noted: for Km: KM for salt; for Km / kcat: hydroxylation of 1a (1 mM) to give 1b by 0.5 μM SadX, varying [salt]; for Kinetic behaviour of 1b formation as a function of salt concentration: saturating 1a (1 mM), SadX.
Assay [2] relates to SadX. Briefly: Steady state kinetic analysis of SadX with varying concentrations of 1a. Format: biochemical.
The target of assay [3] is Fe(II) center in SadX. Description: UV-vis titration of anion binding. The following applies: SadX-His/Fe(II)/αKG, 100 mM HEPES pH 7.5. A digest of the protocol: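 Anaerobic (N₂ glovebox, degassed buffer): SadX-His (0.51 mM, 0.5 μmol) plus FeSO₄ (0.375 μmol) in 100 mM HEPES pH 7.5, 23 °C, quartz cuvette. αKG (5 μmol) added, then anion salt (10–200 mM stocks). Spectra 350–800 nm, dilution-corrected. Difference spectra taken versus initial SadX-His/Fe(II) and zeroed at 800 nm. λmax absorbances fitted to single-site saturation binding for KD.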

Assay [4] relates to SadX. Description: SadX activity assay: conversion of 1a in the presence of salts. Format: biochemical. The following applies: 10 μM SadX, 1 mM 1a, 50 mM salt, overnight, room temperature.

Like-named read-outs stand apart in the source and are kept apart here.

Broadly, the Km is the concentration of substrate that gives half-maximal velocity. One may read the kcat as the maximal rate divided by the concentration of active sites. Usually Kd stands for a measure of binding affinity in units of concentration. Turning to `[Cs+].[F-]` [CsF], the Km in assay [1] came out at 12000 µM. The kcat in assay [1] was 0.357 s⁻¹. Further, the “Fold improved kcat/KM relative to that in the absence of salt” value in assay [2] (SadX, hydroxylation of 1a) stood at 16 fold. The Kd in assay [3] (Blue-shifted Absorbance) was 460 µM; in assay [3] (Red-shifted Absorbance), 450 µM.
Take `F[P-](F)(F)(F)(F)F.[NH4+]` [NH4PF6]: in assay [1], the “Kinetic behaviour of 1b formation as a function of salt concentration” value (“Kinetic behaviour of 1b formation” below) is “does not follow Michaelis Menten kinetics”. In addition, the “Conversion of 1a (to 1b)” value in assay [4] was “trace conversion”.
In the case of `[Cl-].[Na+]` [NaCl], in assay [1], the Km turned out to be 4160 µM, the turnover number (kcat) came to 0.197 s⁻¹ and the “Kinetic behaviour of 1b formation” value is on record as “exhibit saturation kinetics”. Besides, the Kd in assay [3] (Blue-shifted Absorbance) amounted to 600 µM. Besides, in assay [3] (Red-shifted Absorbance), the Kd was found to be 490 µM.
For the compound `[N-]=[N+]=[N-].[Na+]` [NaN3], in assay [1], the Michaelis-Menten constant (Km) came to 14 µM, the kcat turned out to be 0.953 s⁻¹ and the “Kinetic behaviour of 1b formation” value is reported as “exhibit saturation kinetics”. Also, the “Fold by which hydroxylation kcat/KM exceeds WT SadA” value in assay [2] (SadX, hydroxylation of 1a) is recorded as 12 fold. For the same compound, the turnover number (kcat) in assay [2] (azidation of 1a by SadX to give 1eN3, varying [1a]) is on record as 8.72 10^−3 s^−1. Moreover, the Kd in assay [3] (Blue-shifted Absorbance) is 2650 µM. Besides, the Kd in assay [3] (Red-shifted Absorbance) came out at 600 µM.
For `O=C[O-].[Na+]` [NaOC(O)H], in assay [1], the Michaelis constant (Km) was found to be 450 µM and the kcat came out at 0.122 s⁻¹. Moreover, in assay [3] (Blue-shifted Absorbance), the dissociation constant (Kd) amounted to 530 µM. Further, in assay [3] (Red-shifted Absorbance), the Kd was found to be 470 µM.
In the case of `CC(=O)O` [acetate], the “Conversion of 1a (to 1b)” value in assay [4] is recorded as “low conversion”.
With `N#C[O-].[Na+]` [cyanate], in assay [4], the “Conversion of 1a (to 1b)” value was “high conversion”.
Consider bromide, for which the “Conversion of 1a (to 1b)” value in assay [4] was “significantly lower conversion”.
